Reference: ChEMBL document CHEMBL1129686, “(S)-(-)-5-ethynyl-3-(1-methyl-2-pyrrolidinyl)pyridine maleate (SIB-1508Y): a novel anti-parkinsonian agent with selectivity for neuronal nicotinic acetylcholine receptors” (J Med Chem, 1996)
Several values for one entry are separate records, joined by “and”; a condition that tells them apart may be missing. Equal entries are not always repeated.

Key:
[1] = biological target: T1, Neuronal acetylcholine receptor; alpha4/beta4 (Homo sapiens, UniProt P30926+P43681); assay: The compound was tested on recombinant human alpha4-beta4 cell lines of Human embryonic kidney for nicotinic acetylcholine receptor agonist functional potency
Method in brief: (§1)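 Stably transfected human recombinant NAChR cell lines: HEK293 for α2β4, α3β4, α4β4 and α4β2; human RD cells for fetal α1β1γδ muscle receptor. Agonist-evoked Ca2+ entry read as change in [Ca2+]i with fluo-3. Highest concentration tested 300 μM.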
Target sequence in this assay (P30926 whole entry): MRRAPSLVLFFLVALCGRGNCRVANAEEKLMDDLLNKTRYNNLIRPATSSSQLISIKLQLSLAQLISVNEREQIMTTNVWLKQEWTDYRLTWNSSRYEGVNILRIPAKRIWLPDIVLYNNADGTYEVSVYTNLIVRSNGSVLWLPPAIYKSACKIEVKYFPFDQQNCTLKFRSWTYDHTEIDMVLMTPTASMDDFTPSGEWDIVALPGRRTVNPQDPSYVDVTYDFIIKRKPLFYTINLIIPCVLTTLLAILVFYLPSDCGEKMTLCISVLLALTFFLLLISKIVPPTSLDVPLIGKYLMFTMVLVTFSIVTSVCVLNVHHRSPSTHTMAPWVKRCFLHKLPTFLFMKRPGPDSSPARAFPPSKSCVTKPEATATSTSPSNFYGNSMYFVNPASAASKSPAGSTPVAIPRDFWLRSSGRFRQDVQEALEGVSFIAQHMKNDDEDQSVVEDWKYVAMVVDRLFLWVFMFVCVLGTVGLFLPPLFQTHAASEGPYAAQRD
Target sequence in this assay (P43681 whole entry): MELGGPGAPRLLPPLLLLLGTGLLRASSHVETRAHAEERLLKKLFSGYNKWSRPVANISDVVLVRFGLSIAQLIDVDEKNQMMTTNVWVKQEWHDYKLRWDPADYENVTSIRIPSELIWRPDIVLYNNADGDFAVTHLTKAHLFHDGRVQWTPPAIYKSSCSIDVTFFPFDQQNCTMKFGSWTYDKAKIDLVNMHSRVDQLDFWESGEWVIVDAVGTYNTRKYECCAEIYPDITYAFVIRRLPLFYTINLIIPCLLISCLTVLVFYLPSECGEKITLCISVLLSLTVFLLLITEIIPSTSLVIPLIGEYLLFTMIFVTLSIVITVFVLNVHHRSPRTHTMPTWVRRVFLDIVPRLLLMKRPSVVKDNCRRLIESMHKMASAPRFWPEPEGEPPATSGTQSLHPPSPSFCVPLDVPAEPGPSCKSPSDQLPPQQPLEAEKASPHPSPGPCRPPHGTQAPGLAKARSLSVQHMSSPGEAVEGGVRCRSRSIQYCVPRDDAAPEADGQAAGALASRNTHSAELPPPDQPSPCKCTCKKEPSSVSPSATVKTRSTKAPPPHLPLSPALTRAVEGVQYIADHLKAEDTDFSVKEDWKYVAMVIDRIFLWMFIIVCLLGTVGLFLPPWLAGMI

[2] = biological target: T2, Nicotinic acetylcholine receptor alpha2/beta4 (Homo sapiens, UniProt P30926+Q15822); assay: The compound was tested on recombinant human alpha2-beta4 cell lines of Human embryonic kidney for nicotinic acetylcholine receptor agonist functional potency; method in brief: as §1
T2 sequence (P02708 whole entry): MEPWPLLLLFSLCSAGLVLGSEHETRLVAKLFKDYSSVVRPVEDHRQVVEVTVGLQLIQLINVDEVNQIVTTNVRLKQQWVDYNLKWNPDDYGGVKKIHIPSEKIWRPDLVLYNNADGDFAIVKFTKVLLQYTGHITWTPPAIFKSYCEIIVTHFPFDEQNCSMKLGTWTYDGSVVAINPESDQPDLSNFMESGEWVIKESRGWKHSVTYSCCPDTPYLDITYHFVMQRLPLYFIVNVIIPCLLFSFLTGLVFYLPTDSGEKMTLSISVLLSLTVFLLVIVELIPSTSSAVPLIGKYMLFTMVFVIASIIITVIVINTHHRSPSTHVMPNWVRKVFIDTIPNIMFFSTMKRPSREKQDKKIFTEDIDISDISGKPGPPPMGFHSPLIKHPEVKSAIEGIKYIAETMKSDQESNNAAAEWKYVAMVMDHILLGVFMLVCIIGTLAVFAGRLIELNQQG
T2 sequence (P30926 whole entry): as the sequence (P30926 whole entry) above

[3] = biological target: Neuronal nicotinic acetylcholine receptor; assay: Binding affinity at NAChRs was determined by measuring the displacement of ([3H]Nic) from a preparation of rat cortical membranes.; type: cell membranes, Membrane
[4] = biological target: Muscarinic acetylcholine receptor; assay: Muscarinic acetylcholine receptor binding (rat cortical membranes) was determined by displacement of [3H]quinuclidinyl benzylate [3H]QNB)
[5] = organism: Rattus norvegicus; assay: The efficiency of the compound (300 micro M) to stimulate ([3H]DA) release; type: functional
[6] = biological target: T3, Neuronal acetylcholine receptor; alpha3/beta4 (Homo sapiens, UniProt P30926+P32297); assay: The compound was tested on recombinant human alpha3-beta4 cell lines of Human embryonic kidney for nicotinic acetylcholine receptor agonist functional potency; method in brief: as §1
T3 sequence (P30926 whole entry): as above
T3 sequence (P32297 whole entry): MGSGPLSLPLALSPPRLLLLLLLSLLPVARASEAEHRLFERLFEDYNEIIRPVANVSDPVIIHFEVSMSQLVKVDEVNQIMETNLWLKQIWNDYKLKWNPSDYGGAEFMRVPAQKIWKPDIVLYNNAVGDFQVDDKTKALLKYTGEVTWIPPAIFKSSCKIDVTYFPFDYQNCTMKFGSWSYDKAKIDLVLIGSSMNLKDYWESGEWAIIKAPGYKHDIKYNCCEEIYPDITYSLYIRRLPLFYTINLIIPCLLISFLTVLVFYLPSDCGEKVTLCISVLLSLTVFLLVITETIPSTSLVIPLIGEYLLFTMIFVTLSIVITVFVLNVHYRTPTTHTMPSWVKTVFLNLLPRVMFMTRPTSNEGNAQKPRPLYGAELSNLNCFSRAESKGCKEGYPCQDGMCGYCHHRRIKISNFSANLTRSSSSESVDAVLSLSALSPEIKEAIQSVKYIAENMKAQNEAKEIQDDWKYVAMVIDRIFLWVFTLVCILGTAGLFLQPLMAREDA

[7] = biological target: T3, Neuronal acetylcholine receptor; alpha3/beta4; assay: The compound was tested on recombinant human alpha3-beta4 cell lines of HUman embryonic kidney for nicotinic acetylcholine receptor agonist functional potency; method in brief: as §1
[8] = biological target: T1, Neuronal acetylcholine receptor; alpha4/beta4; assay: The compound was tested on recombinant human alpha4-beta4 cell lines of HUman embryonic kidney for nicotinic acetylcholine receptor agonist functional potency; method in brief: as §1
Target sequence in this assay (P43681 whole entry, looked up): as the sequence (P43681 whole entry) above
Target sequence in this assay (P30926 whole entry, looked up): as the sequence (P30926 whole entry) above

[9] = biological target: Neuronal acetylcholine receptor; alpha4/beta2 (Homo sapiens, UniProt P17787+P43681); assay: The compound was tested on recombinant human alpha4-beta2 cell lines of Human embryonic kidney for nicotinic acetylcholine receptor agonist functional potency; IA=inactive; method in brief: as §1
Chain of Neuronal acetylcholine receptor; alpha4/beta2 (P17787 whole entry): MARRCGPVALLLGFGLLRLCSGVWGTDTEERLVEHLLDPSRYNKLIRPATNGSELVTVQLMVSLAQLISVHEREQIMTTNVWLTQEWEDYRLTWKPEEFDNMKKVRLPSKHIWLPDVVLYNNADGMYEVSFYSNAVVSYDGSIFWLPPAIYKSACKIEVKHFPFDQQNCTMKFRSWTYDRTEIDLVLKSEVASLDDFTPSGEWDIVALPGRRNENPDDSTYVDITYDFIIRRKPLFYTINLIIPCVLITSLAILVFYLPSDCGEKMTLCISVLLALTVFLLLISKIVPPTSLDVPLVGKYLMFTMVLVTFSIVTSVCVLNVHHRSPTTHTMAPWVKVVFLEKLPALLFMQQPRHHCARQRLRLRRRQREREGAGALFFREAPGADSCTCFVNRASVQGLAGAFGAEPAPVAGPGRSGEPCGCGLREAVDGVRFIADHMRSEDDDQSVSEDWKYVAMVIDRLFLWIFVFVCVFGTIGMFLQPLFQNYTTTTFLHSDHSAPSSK
Chain of Neuronal acetylcholine receptor; alpha4/beta2 (P43681 whole entry): as the sequence (P43681 whole entry) above

[10] = biological target: T2, Nicotinic acetylcholine receptor alpha2/beta4; assay: The compound was tested on recombinant human alpha2-beta4 cell lines of HUman embryonic kidney for nicotinic acetylcholine receptor agonist efficacy
[11] = biological target: Muscle-type nicotinic acetylcholine receptor; assay: (§2) The compound was tested on recombinant human alpha-1-beta-1-gamma-delta cell lines of […] for nicotinic acetylcholine receptor agonist functional potency
[12] = biological target: Acetylcholine receptor; alpha1/beta1/delta/gamma (Homo sapiens, UniProt P02708+P07510+P11230+Q07001); assay: as §2
Chain of Acetylcholine receptor; alpha1/beta1/delta/gamma (P02708 whole entry): as the sequence (P02708 whole entry) above
Chain of Acetylcholine receptor; alpha1/beta1/delta/gamma (P07510 whole entry): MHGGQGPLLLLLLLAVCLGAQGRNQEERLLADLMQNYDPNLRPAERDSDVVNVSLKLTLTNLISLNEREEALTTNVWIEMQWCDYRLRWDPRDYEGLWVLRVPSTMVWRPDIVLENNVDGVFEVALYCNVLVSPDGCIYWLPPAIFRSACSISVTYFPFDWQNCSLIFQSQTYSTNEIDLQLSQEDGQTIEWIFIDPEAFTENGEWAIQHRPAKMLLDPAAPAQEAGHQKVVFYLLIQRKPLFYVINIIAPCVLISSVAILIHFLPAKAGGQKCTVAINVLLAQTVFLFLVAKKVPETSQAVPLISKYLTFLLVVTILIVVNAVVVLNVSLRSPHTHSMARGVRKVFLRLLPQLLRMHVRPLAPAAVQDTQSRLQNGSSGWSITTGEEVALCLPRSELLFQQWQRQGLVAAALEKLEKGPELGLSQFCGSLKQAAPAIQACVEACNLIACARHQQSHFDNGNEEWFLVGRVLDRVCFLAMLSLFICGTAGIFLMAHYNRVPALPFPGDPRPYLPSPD
Chain of Acetylcholine receptor; alpha1/beta1/delta/gamma (P11230 whole entry): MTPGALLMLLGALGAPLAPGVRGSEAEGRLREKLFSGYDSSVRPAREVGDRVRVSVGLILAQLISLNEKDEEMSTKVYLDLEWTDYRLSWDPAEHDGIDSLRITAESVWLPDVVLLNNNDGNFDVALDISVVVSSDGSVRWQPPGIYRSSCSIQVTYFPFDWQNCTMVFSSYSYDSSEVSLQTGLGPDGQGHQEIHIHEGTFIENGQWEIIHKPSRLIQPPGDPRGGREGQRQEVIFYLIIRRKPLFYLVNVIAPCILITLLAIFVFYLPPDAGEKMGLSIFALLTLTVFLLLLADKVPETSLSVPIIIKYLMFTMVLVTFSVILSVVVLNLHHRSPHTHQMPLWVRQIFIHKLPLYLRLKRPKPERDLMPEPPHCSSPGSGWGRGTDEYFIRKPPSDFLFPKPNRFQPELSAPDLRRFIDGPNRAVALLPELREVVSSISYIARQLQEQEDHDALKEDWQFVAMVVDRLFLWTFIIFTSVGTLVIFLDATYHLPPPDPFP
Chain of Acetylcholine receptor; alpha1/beta1/delta/gamma (Q07001 whole entry): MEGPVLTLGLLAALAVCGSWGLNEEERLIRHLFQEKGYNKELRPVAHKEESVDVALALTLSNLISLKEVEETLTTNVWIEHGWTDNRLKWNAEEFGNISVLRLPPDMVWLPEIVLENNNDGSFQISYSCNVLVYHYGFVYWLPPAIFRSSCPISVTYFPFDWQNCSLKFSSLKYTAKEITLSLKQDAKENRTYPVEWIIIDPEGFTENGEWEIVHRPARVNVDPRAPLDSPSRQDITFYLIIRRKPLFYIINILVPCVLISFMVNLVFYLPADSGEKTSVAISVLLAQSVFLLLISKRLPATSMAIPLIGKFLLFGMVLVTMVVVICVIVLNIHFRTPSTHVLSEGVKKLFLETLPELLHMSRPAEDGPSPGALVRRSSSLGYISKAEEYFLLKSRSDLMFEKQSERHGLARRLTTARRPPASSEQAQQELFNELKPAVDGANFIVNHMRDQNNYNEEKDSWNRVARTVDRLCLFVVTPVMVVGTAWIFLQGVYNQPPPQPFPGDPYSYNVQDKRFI

SMILES	EC50 [1]	EC50 [2]	IC50 [3]	IC50 [4]	Release [5]	EC50 [6]	EC50 [7]	EC50 [8]	EC50 [9]	Efficacy [10]	EC50 [11]	EC50 [12]
C#Cc1cncc([C@@H]2CCCN2C)c1 [ALTINICLINE]	9 µM and 26 µM	5 µM and 49 µM	0.003 µM	8.9 µM	163%	23 µM and 52 µM	–	–	–	–	–	–
C#Cc1cncc([C@H]2CCCN2C)c1	–	29 µM	0.075 µM	4.5 µM	55%	68 µM	68 µM	31 µM and 8 µM	Not Active	9%	–	–
CN1CCC[C@H]1c1cccnc1 [NICOTINE]	–	10 µM	–	–	–	–	–	–	–	–	65 µM	–
C#Cc1cncc(C2CCCN2C)c1 (stereo not given)	25 µM and 23 µM	15 µM and 39 µM	0.0046 µM	10.1 µM	143%	41 µM and 34 µM	–	–	–	–	–	52 µM and 53 µM
CN1CCCC1c1cncc(Br)c1 (stereo not given)	–	–	0.019 µM	1.6 µM	69%	–	–	–	–	–	–	–
CCc1cncc(C2CCCN2C)c1 (stereo not given)	–	–	0.011 µM	5.8 µM	27.5%	–	–	–	–	–	–	–
